Test results: ChEMBL document CHEMBL2331243, “Discovery and mechanism study of SIRT1 activators that promote the deacetylation of fluorophore-labeled substrate” (J Med Chem, 2013)
pEC50: −log10 of the molar value. Active and inactive are the calls of the source. The calls are words filed in the database; no cut-off is given here.

Tests used:
[1] = target: T1, NAD-dependent protein deacetylase sirtuin-1 (Homo sapiens) (UniProt Q96EB6); assay: Activation of N-terminal His6-tagged SIRT1 (156 to 664 amino acid residues) (unknown origin) expressed in Escherichia coli BL21(DE3) using ac-RHKKac-AMC as substrate at 50 uM after 45 mins by fluorimetric analysis relative to control
T1 sequence (whole entry): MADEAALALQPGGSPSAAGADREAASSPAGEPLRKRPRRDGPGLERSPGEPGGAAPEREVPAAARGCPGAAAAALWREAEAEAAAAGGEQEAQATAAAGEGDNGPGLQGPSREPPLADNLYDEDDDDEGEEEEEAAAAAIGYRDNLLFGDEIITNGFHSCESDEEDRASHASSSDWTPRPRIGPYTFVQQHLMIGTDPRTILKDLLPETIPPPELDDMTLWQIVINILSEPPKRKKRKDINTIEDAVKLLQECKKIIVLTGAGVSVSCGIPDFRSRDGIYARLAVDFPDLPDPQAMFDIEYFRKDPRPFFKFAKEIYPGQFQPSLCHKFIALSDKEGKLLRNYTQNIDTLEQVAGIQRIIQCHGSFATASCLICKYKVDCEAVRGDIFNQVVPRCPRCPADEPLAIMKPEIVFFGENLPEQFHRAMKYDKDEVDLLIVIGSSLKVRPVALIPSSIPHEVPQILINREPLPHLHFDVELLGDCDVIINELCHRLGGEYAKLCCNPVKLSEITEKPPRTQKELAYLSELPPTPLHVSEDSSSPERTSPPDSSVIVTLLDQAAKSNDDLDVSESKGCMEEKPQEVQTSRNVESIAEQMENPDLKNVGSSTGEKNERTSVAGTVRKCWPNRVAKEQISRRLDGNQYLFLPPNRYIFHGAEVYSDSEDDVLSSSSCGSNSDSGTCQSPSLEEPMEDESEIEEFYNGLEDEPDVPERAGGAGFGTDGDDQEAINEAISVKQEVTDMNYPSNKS
Procedure, shortened: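 Fluorogenic deacetylation screen: 1 μM SIRT1 with 750 μM NAD⁺ and 31.25 μM ac-RHKK_ac-AMC in Tris buffer (25 mM Tris, 137 mM NaCl, 2.7 mM KCl, 1 mM MgCl₂, pH 8.0). Compounds at 50 μM from DMSO stocks; DMSO alone as blank. Trypsin then releases AMC from deacetylated peptide; fluorescence read at 340/490 nm.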

[2] = target: T2, NAD-dependent protein deacetylase sirtuin-1 (Homo sapiens, UniProt Q96EB6); assay: Activation of N-terminal His6-tagged SIRT1 (156 to 664 amino acid residues) (unknown origin) expressed in Escherichia coli BL21(DE3) using ac-RHKKac-AMC as substrate after 45 mins by fluorometric analysis
T2 sequence (Q96EB6 whole entry): T1 sequence (whole entry)

[3] = target: T3, NAD-dependent protein deacetylase sirtuin-2 (Homo sapiens, UniProt Q8IXJ6); assay: Activation of at N-terminal GST-tagged SIRT2 (34 to 356 amino acid residues) (unknown origin) expressed in Escherichia coli BL21(DE3) using ac-RHKKac-AMC as substrate after 45 mins by fluorometric analysis
T3 sequence (Q8IXJ6 whole entry): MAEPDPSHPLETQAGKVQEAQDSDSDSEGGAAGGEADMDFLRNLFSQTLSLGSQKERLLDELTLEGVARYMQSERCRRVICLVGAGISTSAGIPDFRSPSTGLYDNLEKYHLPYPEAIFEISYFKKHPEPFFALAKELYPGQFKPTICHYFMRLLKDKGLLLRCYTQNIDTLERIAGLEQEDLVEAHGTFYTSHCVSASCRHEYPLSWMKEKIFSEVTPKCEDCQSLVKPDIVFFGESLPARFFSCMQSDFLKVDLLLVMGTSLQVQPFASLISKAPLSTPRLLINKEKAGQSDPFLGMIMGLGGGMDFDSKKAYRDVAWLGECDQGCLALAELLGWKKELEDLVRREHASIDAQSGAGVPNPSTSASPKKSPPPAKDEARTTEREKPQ
Procedure, shortened: (§1)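 Fluorescent deacetylation assay in 25 mM Tris, 137 mM NaCl, 2.7 mM KCl, 1 mM MgCl₂, pH 8.0, with 750 μM NAD⁺ and 31.25 μM ac-RHKK_ac-AMC. Enzyme was 3.6 μM SIRT3 or 4.2 μM GST-SIRT2, set to match SIRT1 activity. Trypsin released AMC from the deacetylated peptide, read at ex 340 / em 490 nm. Compounds were added from DMSO (DMSO as blank): single point at 50 μM, or 3-fold DMSO dilution series. EC1.5 (concentration giving 50% activity increase) and maximum activation were fitted to a dose–response function.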

[4] = target: T4, NAD-dependent protein deacetylase sirtuin-2 (Homo sapiens) (UniProt Q8IXJ6); assay: Activation of at N-terminal GST-tagged SIRT2 (34 to 356 amino acid residues) (unknown origin) expressed in Escherichia coli BL21(DE3) using ac-RHKKac-AMC as substrate at 50 uM after 45 mins by fluorometric analysis relative to control; procedure, shortened: as §1
T4 sequence (whole entry): T3 sequence (Q8IXJ6 whole entry)

[5] = target: T1, NAD-dependent protein deacetylase sirtuin-1 (Homo sapiens); assay: Activation of N-terminal His6-tagged SIRT1 (156 to 664 amino acid residues) (unknown origin) expressed in Escherichia coli BL21(DE3) using ac-RHKKac-NH2 as substrate after 45 mins by HPLC analysis
[6] = target: T1, NAD-dependent protein deacetylase sirtuin-1 (Homo sapiens); assay: Activation of SIRT1 in human MCF7 cells assessed as reduction in doxorubicin-induced acetyl-p53 level up to 100 uM after 6 hrs by Western blotting analysis; type: cell-based
Procedure, shortened: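 MCF-7 cells were seeded at 1 × 10⁵ per well in DMEM with 10% FCS and grown 24 h at 37 °C, 5% CO₂. Graded compound concentrations were added together with 0.1 μM TSA and 5 μM doxorubicin for 6 h. Lysate (50 μg protein) was run on a 9% gel and blotted with an anti-acetyl-p53 (Lys382) polyclonal antibody at 4 °C overnight, then HRP anti-rabbit IgG with chemiluminescence.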

SMILES | max activation [1] [%] | pEC50 [2] | other results
O=C(N/N=C/c1cc(Br)c(O)c(Br)c1O)c1cc2ccccc2cc1O | 375 | 5.35 | –
O=C(N/N=C/c1cc(Br)c(O)c(Br)c1O)c1cccc(-c2ccccc2)c1 | 212 | 4.74 | –
O=C(N/N=C/c1cc(Br)c(O)c(Br)c1O)c1ccc(-c2ccccn2)cc1 | 467 | 5.64 | –
CS(=O)(=O)c1ccc2cc(C(=O)N/N=C/c3cc(Br)c(O)c(Br)c3O)ccc2c1 | 368 | 5.64 | –
O=C(N/N=C/c1cc(Br)c(O)c(Br)c1O)c1ccc(C(F)(F)F)cc1 | 161 | 4.69 | –
Cc1ccc(C(=O)N/N=C/c2cc(Br)c(O)c(Br)c2O)cc1 | 161 | 5.02 | –
O=C(N/N=C/c1cc(Br)c(O)c(Br)c1O)c1ccc2cc(-c3ccco3)ccc2c1 | 267 | 5.59 | –
N#Cc1ccc2cc(C(=O)N/N=C/c3cc(Br)c(O)c(Br)c3O)ccc2c1 | 433 | 5.36 | –
O=C(N/N=C/c1cc(Br)c(O)c(Br)c1O)c1ccc(-c2ccccc2)cc1 | 246 | 5.77 | –
O=C(Nc1ccccc1-c1cn2c(CN3CCNCC3)csc2n1)c1ccccc1 | 322 | 4.60 | –
O=C(N/N=C/c1cc(Br)c(O)c(Br)c1O)c1ccc(-c2ccncc2)cc1 | 390 | 5.80 | –
O=C(Nc1ccccc1-c1cn2c(CN3CCNCC3)csc2n1)c1cc2ccccc2o1 | 381 | 6.21 | –
O=C(N/N=C/c1cc(Br)c(O)c(Br)c1O)c1ccc(-c2ccco2)cc1 | 374 | 5.68 | –
COc1c(/C=N/NC(=O)c2ccc(-c3ccccc3)cc2)cc(Br)c(O)c1Br | 191 | 4.74 | –
COc1ccc(C(=O)Nc2ccccc2-c2cn3c(CN4CCNCC4)csc3n2)c(OC)c1 | 197 | 4.51 | –
O=C(N/N=C/c1cc(Br)c(O)c(Br)c1O)c1ccc2ccccc2c1 | 331 | 5.80 | –
COc1cc(OC)cc(C(=O)N/N=C/c2cc(Br)c(O)c(Br)c2O)c1 | 112 | – | –
O=C(N/N=C/c1cc(Br)c(O)c(Br)c1O)c1ccc2c(c1)Cc1ccccc1-2 | 212 | 5.27 | pEC50 [3]: 4.78; max activation [4]: 206%
O=C(Nc1ccccc1-c1cn2c(CN3CCNCC3)csc2n1)c1ccc2occc2c1 | 380 | 5.16 | –
O=C(N/N=C/c1cc(Br)c(O)c(Br)c1O)c1ccc(Cl)cc1 | 174 | 5.15 | –

SMILES | max activation [1] [%] | pEC50 [2] | other results
O=C(N/N=C/c1ccc(O)cc1O)c1ccc(-c2ccccc2)cc1 | 157 | 4.98 | –
O=C(N/N=C/c1cc(Br)c(O)c(Br)c1O)c1ccc2ncccc2c1 | 239 | 4.26 | –
COc1c(Br)cc(/C=N/NC(=O)c2ccc(-c3ccccc3)cc2)c(O)c1Br | 242 | 4.55 | –
O=C(N/N=C/c1cc(Br)c(O)c(Br)c1O)c1ccc(-c2ccccc2C(F)(F)F)cc1 | 216 | 6.05 | –
O=C(Nc1ccccc1-c1cn2c(CN3CCNCC3)csc2n1)c1cccc2cccnc12 | 208 | 4.35 | –
COc1cc(C(=O)Nc2ccccc2-c2cn3c(CN4CCNCC4)csc3n2)cc(OC)c1OC | 271 | 5.74 | Activity [5]: inactive
O=C(Nc1ccccc1-c1cn2c(CN3CCNCC3)csc2n1)C1CCCC1 | 383 | 3.89 | –
COc1cccc(C(=O)Nc2ccccc2-c2cn3c(CN4CCNCC4)csc3n2)c1 | 928 | 5.43 | –
O=C(Nc1ccccc1-c1cn2c(CN3CCNCC3)csc2n1)c1ccc2ccccc2n1 | 440 | 6.00 | –
N#Cc1ccc(O)c(-c2ccc(C(=O)N/N=C/c3cc(Br)c(O)c(Br)c3O)cc2)c1 | 196 | 5.43 | –
O=C(Nc1ccccc1-c1cn2c(CN3CCNCC3)csc2n1)c1ccncn1 | 270 | 5.77 | –
O=C(Cc1ccccc1)Nc1ccccc1-c1cn2c(CN3CCNCC3)csc2n1 | 130 | 4.85 | –
O=C(Nc1ccccc1-c1cn2c(CN3CCNCC3)csc2n1)c1cnc2ccccc2n1 | 781 | – | –
COc1c(Br)cc(/C=N/NC(=O)c2ccc3cc(Br)ccc3c2)c(O)c1Br | 119 | – | –
O=C(N/N=C/c1cc(Br)c(O)c(Br)c1O)c1ccc(-c2cccnc2)cc1 | 314 | 5.70 | –
COc1c(/C=N/NC(=O)c2ccc3cc(Br)ccc3c2)cc(Br)c(O)c1Br | 298 | 5.06 | –
O=C(N/N=C/c1cc(Br)c(O)c(Br)c1O)c1ccc(-c2ccc3c(c2)OCO3)cc1 | 380 | 5.47 | –
O=C(Nc1ccccc1-c1cn2c(CN3CCNCC3)csc2n1)c1cnc2ccccc2c1 | 301 | 6.17 | –
COc1ccc2cc(C(=O)N/N=C/c3cc(Br)c(O)c(Br)c3O)ccc2c1 | 624 | 6.05 | Activity [6]: Active
